Results pooled from the literature.
Observed: enzyme activity
RET: Proto-oncogene tyrosine-protein kinase receptor Ret (RET, Homo sapiens, UniProt P07949)

SMILES | target | mode | method | concentration | remaining activity [%]
CC(C)(O)[C@H]1CC[C@H](Nc2ccc3ncc(-c4cccc(C(F)(F)F)c4)n3n2)CC1 | RET | inhibitor |  | 1 µM | 86.9
CCN(CC)CCNC(=O)c1c(C)[nH]c(/C=C2\C(=O)Nc3ccc(F)cc32)c1C | RET | inhibitor |  | 1 µM | 0
COc1ccc(-c2cn3cc(C(=O)N4CC(O)C4)nc3c(=O)n2C)c(F)c1 | RET | inhibitor | radiometric | 10 µM | 111
CC(C)(C)c1nc(-c2cccc(NS(=O)(=O)c3c(F)cccc3F)c2F)c(-c2ccnc(N)n2)s1 | RET | inhibitor | radiometric | 1 µM | 81
CCOc1ccccc1NC(=O)Nc1cc(OC)c2nc(NC(=O)c3ccccc3)sc2c1 | RET | inhibitor | radiometric | 0.1 µM | 118
Cc1[nH]c(/C=C2\C(=O)Nc3ccc(F)cc32)c(C)c1C(=O)N[C@H]1CCN(C(=O)N(C)C)C1 | RET | inhibitor |  | 0.1 µM | 62
CCCOc1ccc(OC)c(F)c1C(=O)c1ccc(C(=O)N[C@@H]2CNC[C@H]2NC(=O)c2ccc3[nH]ncc3c2)cc1 | RET | inhibitor |  | 50 nM | 100
O=C(Nc1cnn(-c2csc(C(=O)NC3COC3)c2)c1)Nc1ccccc1Cl | RET | inhibitor |  | 5 µM | 97.8
Cc1cnc(NC2CCOCC2)nc1-n1cnc(C(=O)NC(CN)c2cc(F)cc(Cl)c2)c1 (stereo not shown) | Proto-oncogene tyrosine-protein kinase receptor Ret (RET, Homo sapiens, UniProt P07949, V804L) | inhibitor | radiometric | 1 µM | 93
COC(=O)c1cccc(NC(=O)Nc2cc(C)c3nc(NC(=O)c4ccccc4)sc3c2)c1 | RET | inhibitor | radiometric | 10 µM | 103
COc1cc(Cl)c(C(=O)N[C@@H](CN[C@H]2CC[C@@H](N)CC2)Cc2ccc(C#N)cc2)cc1-c1ccc(CN[C@H](C)c2ccc(C)cc2)o1 | RET | inhibitor |  | 1 µM | 110
COCC(=O)Nc1cc(C(=O)NCCc2cnn(C)c2)cc2ncn(CCc3ccccc3)c12 | RET | inhibitor | radiometric | 0.1 µM | 118
Cc1ccc(C(=O)Nc2ccc(CN3CCN(C)CC3)c(C(F)(F)F)c2)cc1C#Cc1cnc2cccnn12 | Proto-oncogene tyrosine-protein kinase receptor Ret (RET, Homo sapiens, UniProt P07949, M918T) |  |  | 23.5 nM | 1.4
